In ChEMBL document CHEMBL4024774 (J Med Chem, 2017):
pIC50, pKi: −log10 of the molar value. The source made the active and inactive calls. The calls are words filed in the database; no cut-off is given here.

Assays:
[1] = molecular target: Sodium-dependent dopamine transporter (Rattus norvegicus, UniProt P23977); assay: Displacement of [3H]WIN35428 from Sprague-Dawley rat brain DAT after 120 mins by liquid scintillation counting method
How it was run: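 Rat striatal membranes (male Sprague-Dawley) in sucrose phosphate buffer pH 7.4. […] Terminated by filtration on GF/B filters presoaked in 0.05% PEI, then scintillation counting.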

[2] = Displacement of [3H]nisoxetine from Sprague-Dawley rat brain NET after 180 mins by liquid scintillation counting method
How it was run: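 Frontal cortex membranes from male Sprague-Dawley rats in 50 mM Tris, 120 mM NaCl, 5 mM KCl, pH 7.4. […] Nonspecific binding with 1 μM desipramine. Methanol level held constant across tubes. Filtered on GF/B filters in 0.05% PEI.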

[3] = molecular target: Sodium-dependent serotonin transporter (Rattus norvegicus, UniProt P31652); assay: Displacement of [3H]citalopram from Sprague-Dawley rat brain SERT after 60 mins by liquid scintillation counting method
Sodium-dependent serotonin transporter, sequence (P31652 whole entry): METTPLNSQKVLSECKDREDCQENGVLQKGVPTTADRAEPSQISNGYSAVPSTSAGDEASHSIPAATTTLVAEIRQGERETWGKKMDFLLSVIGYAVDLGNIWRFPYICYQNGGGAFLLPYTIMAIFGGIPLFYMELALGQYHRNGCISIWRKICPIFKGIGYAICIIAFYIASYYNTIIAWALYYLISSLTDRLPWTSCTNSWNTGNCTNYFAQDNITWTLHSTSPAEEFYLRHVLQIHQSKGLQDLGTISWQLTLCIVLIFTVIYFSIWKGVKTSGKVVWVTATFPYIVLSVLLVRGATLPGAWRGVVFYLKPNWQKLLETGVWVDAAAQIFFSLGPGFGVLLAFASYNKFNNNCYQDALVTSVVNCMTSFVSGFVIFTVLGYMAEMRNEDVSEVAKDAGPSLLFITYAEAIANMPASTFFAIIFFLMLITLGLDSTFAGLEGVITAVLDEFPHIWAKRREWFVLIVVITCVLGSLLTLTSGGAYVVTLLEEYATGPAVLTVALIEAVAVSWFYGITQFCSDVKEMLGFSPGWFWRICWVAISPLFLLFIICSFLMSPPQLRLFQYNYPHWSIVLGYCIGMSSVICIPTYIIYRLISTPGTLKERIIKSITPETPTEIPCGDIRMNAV
How it was run: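 Male Sprague-Dawley rat brain stem membranes in 50 mM Tris with 120 mM NaCl and 5 mM KCl, pH 7.4. […] Nonspecific binding with 10 μM fluoxetine. Filtered on GF/B filters presoaked in 0.3% PEI, scintillation counted.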

[4] = species: Homo sapiens; assay: Selectivity ratio of Ki for human DAT […] mutant expressed in African green monkey COS7 cells to Ki for wild type human DAT expressed in African green monkey COS7 cells; type: cell-based
How it was run: (§1)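 Whole COS7 cells transiently expressing human DAT WT or the Y156F mutant, washed in ice-cold uptake buffer. Incubated with [³H]WIN 35,428 and inhibitor (1 nM–1 mM, 12 concentrations) at 5 °C to equilibrium (>90 min). Triplicates. Ki from IC50 by nonlinear regression and Cheng–Prusoff. Ratio is Y156F Ki over WT Ki.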

[5] = molecular target: T1, Sodium-dependent dopamine transporter (Homo sapiens, UniProt Q01959); assay: Inhibition of […] uptake at wild type human DAT expressed in African green monkey COS7 cells after 90 mins; type: cell-based; how it was run: as §1
T1 sequence (Q01959 whole entry): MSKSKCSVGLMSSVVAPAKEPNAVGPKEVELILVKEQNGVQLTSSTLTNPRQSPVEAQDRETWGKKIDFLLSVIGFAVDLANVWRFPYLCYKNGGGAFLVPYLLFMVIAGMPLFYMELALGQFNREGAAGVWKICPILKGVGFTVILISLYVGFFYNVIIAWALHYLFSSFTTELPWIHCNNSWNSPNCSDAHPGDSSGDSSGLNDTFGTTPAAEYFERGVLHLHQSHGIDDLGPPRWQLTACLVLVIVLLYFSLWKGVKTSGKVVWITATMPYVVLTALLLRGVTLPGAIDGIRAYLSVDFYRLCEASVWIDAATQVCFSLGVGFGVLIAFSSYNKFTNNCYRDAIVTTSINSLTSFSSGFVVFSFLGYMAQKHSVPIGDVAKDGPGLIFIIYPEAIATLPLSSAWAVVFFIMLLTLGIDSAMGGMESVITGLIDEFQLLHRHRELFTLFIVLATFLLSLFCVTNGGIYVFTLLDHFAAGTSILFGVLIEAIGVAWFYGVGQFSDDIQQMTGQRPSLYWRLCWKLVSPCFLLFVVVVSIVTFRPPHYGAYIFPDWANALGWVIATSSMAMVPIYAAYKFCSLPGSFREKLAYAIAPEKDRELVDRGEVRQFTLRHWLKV

[6] = Inhibition of […] uptake at human DAT […] mutant expressed in African green monkey COS7 cells after 90 mins; type: cell-based; how it was run: as §1
[7] = molecular target: T1, Sodium-dependent dopamine transporter; assay: Inhibition of [3H]DA uptake at wild type human DAT expressed in African green monkey COS7 cells after 5 mins by beta scintillation counting method; type: cell-based
How it was run: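 COS7 cells transiently transfected with synthetic human DAT and assayed 2 days later. Preincubated with inhibitor (1 nM–1 mM, 12 concentrations) in HEPES uptake buffer pH 7.4 containing ascorbate and a COMT inhibitor. 6–10 nM [³H]DA added for 5 min at rt. Nonspecific uptake with 1 μM nomifensine. Cells lysed in SDS and scintillation counted. Run in triplicate. Ki from IC50 by Cheng–Prusoff.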

[8] = test system: Mus musculus; assay: Effect on discriminating cocaine from saline in Swiss Webster mouse assessed as cocaine lever response at 0.3 to 30 mg/kg, ip administered 5 to 30 mins prior to training session relative to control; type: functional
How it was run: (§2)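 Testing began after ≥85% correct responding on 4 consecutive sessions. Test drug given i.p. at 0.1–30 mg/kg, 5 or 30 min before the session, with 10 consecutive responses on either lever reinforced. ED50 taken from a linear fit. Response rate expressed as % of saline. 6 mice.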

[9] = test system: Liver; assay: Metabolic stability in mouse liver microsomes assessed as parent compound remaining at 10 uM after 1 hr in presence of NADPH by LC/MS/MS analysis; type: ADME, microsome
How it was run: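 Mouse liver microsomes at 0.5 mg/mL with test compound at 10 μM final, in 100 mM potassium phosphate pH 7.4 with an NADPH regenerating system (1.3 mM NADPH). Reaction started by adding microsomes. Controls run without cofactor. Parent remaining measured by LC/MS/MS on a C18 column with formic acid/acetonitrile gradient. Triplicate.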

[10] = Selectivity ratio of IC50 for human ERG expressed in HEK cells to Ki for Sprague-Dawley rat brain DAT; type: cell-based
[11] = test system: Mus musculus; assay: Effect on execution of behavioral task in Swiss Webster mouse assessed as overall group response rate at 0.3 to 30 mg/kg, ip relative to control; type: organism-based; details: in vivo; how it was run: as §2
[12] = molecular target: Voltage-gated inwardly rectifying potassium channel KCNH2 (Homo sapiens, UniProt Q12809); assay: Displacement of [3H]Dofetilide from human ERG expressed in HEK cells after 180 mins by scintillation counting method; type: cell-based
Voltage-gated inwardly rectifying potassium channel KCNH2, sequence (Q12809 whole entry): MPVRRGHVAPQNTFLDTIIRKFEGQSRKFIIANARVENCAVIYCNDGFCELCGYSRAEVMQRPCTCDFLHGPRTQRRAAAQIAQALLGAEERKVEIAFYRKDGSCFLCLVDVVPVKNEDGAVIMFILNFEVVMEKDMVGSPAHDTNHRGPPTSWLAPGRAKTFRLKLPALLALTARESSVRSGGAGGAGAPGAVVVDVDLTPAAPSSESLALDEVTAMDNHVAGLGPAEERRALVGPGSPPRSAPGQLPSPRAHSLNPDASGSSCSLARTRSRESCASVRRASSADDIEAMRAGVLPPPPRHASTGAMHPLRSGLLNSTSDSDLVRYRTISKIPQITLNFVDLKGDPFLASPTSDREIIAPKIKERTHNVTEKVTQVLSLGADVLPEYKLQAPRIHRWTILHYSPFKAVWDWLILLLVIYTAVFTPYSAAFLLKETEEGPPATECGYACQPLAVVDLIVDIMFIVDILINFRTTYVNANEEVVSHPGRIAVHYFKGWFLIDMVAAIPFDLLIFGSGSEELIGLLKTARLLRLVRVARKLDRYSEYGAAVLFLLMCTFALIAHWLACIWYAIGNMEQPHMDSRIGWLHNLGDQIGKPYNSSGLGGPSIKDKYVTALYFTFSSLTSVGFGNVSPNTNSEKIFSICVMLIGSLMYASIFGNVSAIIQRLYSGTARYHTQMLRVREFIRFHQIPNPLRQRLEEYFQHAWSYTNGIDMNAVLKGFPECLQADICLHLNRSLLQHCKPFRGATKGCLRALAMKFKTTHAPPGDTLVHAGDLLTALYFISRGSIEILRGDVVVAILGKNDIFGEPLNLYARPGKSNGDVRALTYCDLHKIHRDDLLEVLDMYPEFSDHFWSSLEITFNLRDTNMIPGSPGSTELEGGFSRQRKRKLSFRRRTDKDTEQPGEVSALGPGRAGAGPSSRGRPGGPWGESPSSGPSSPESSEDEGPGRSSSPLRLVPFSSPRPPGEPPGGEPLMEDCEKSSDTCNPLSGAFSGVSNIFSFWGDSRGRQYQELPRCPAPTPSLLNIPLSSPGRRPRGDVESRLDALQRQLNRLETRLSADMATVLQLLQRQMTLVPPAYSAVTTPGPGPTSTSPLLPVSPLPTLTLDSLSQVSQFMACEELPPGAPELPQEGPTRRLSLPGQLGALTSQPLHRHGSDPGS

[13] = test system: Mus musculus; assay: Decrease in locomotory activity in Swiss Webster mouse at 3 to 30 mg/kg, ip after 1 hr relative to control; type: functional, organism-based
How it was run: (§3)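 Male Swiss Webster mice, ambulatory activity counted in 40 cm³ clear acrylic chambers over a 1 h session with no prior habituation. Drug given i.p. at 1 mL/kg immediately before the session. 6 mice per dose, each used once. Analysed by ANOVA then Dunnett's test against vehicle.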

[14] = test system: Mus musculus; assay: Decrease in locomotory activity in Swiss Webster mouse at 56 mg/kg, ip after 1 hr relative to control; type: functional; parameters: scale not given: the % may be the effect or the level left; how it was run: as §3

Sodium-dependent dopamine transporter (Rattus norvegicus, UniProt P23977), sequence (P23977 whole entry): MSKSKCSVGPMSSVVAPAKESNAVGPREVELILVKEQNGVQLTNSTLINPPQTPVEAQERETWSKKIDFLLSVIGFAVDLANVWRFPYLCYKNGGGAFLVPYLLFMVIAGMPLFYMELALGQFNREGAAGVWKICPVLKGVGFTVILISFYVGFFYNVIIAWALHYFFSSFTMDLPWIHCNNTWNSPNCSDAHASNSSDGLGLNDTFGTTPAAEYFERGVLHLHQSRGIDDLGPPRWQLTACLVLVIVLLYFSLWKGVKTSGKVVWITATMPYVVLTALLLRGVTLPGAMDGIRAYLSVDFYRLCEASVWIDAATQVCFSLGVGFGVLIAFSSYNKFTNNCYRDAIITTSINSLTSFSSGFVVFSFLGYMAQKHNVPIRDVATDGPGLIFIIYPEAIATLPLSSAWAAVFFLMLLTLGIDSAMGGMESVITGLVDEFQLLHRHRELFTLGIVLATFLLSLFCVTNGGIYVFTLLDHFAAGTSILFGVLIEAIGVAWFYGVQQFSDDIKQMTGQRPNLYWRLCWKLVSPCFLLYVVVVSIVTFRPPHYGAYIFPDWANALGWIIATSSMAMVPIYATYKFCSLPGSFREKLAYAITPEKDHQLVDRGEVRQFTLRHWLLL

Row | SMILES | pKi [1] | pKi [2] | pKi [3] | Ratio Ki [4] | pKi [5] | pKi [6] | pKi [7] | Activity [8] [%] | Stability [9] [%] | Selectivity ratio [10] | Activity [11] [%] | pIC50 [12] | Activity [13] | Activity [14] [%]
1 | CN1C2CCC1[C@@H](c1cc(-c3ccc(F)cc3)no1)[C@@H](OC(c1ccc(F)cc1)c1ccc(F)cc1)C2 (mixture of isomers) | 7.16 | 5.79 | 5.52 |  |  |  |  |  |  |  |  |  |  | 
2 | CN1C2CCC1[C@@H](c1cc(-c3ccccc3)no1)[C@@H](OC(c1ccc(F)cc1)c1ccc(F)cc1)C2 (mixture of isomers) | 7.22 | 5.96 | 5.42 | 2.4 | 5.83 | 5.46 | 5.89 |  |  |  |  |  |  | 
3 | CCOC(=O)[C@@H]1C2CCC(C[C@@H]1OC(c1ccc(F)cc1)c1ccc(F)cc1)N2CC1CC1 (mixture of isomers) | 7.92 | 6.26 | 5.43 |  |  |  |  |  |  |  |  |  |  | 
4 | Cc1ccc(-c2cc([C@@H]3C4CCC(C[C@@H]3OC(c3ccc(F)cc3)c3ccc(F)cc3)N4C)on2)cc1 (mixture of isomers) | 7.03 | 5.57 | 5.36 |  |  |  |  |  |  |  |  |  |  | 
5 | CN(C)CCN1C2CCC1CC(OC(c1ccc(F)cc1)c1ccc(F)cc1)C2 (stereo not drawn) | 7.92 | 6.03 | 5.50 | 6.3 | 8.00 | 7.20 | 7.33 | 23 | 88 | 686 | < 50 | 5.08 | Active | 14
6 | Fc1ccc(C(OC2CC3CCC(C2)N3CCc2c[nH]c3ccccc23)c2ccc(F)cc2)cc1 (stereo not drawn) | 7.53 | 5.13 | 6.31 | 6.7 | 6.60 | 5.77 |  |  |  |  |  |  |  | 
7 | Fc1ccc(C(OC2CC3CCC(C2)N3CC2CC2)c2ccc(F)cc2)cc1 (stereo not drawn) | 7.61 | 5.79 | 5.85 |  |  |  |  |  |  | 161 |  | 5.40 |  | 
8 | C=C[C@@H]1C2CCC(C[C@@H]1OC(c1ccc(F)cc1)c1ccc(F)cc1)N2CCN(C)C (mixture of isomers) | 7.87 |  | 5.29 |  |  |  |  |  |  |  |  |  |  | 
9 | NCCN1C2CCC1CC(OC(c1ccc(F)cc1)c1ccc(F)cc1)C2 (stereo not drawn) | 8.25 | 5.85 | 5.34 |  |  |  |  |  |  |  |  |  |  | 
10 | CN1C2CCC1[C@@H](c1cc(-c3ccccc3)no1)C(OC(c1ccc(F)cc1)c1ccc(F)cc1)C2 (single isomer, unassigned) | 7.84 | 6.38 | 5.88 | 6.5 | 7.55 | 6.74 | 6.67 |  |  |  |  |  |  | 
11 | Fc1ccc(C(OC2CC3CCC(C2)N3CCN2CCCCC2)c2ccc(F)cc2)cc1 (stereo not drawn) | 7.88 | 6.43 | 5.84 |  |  |  |  |  |  |  |  |  |  | 
12 | Fc1ccc(C(NC2CC3CCC(C2)N3CCN2CCCCC2)c2ccc(F)cc2)cc1 (stereo not drawn) | 7.97 | 6.21 | 5.42 |  |  |  |  |  |  |  |  |  |  | 
13 | CN(C)CCN1C2CCC1CC(NC(c1ccc(F)cc1)c1ccc(F)cc1)C2 (stereo not drawn) | 7.84 | 5.40 | 4.92 | 20 | 7.80 | 6.69 | 7.40 |  |  | 383 |  | 5.26 |  | 
14 | Cc1ccc(-c2cc(C3C(c4ccc(Cl)cc4)CC4CCC3N4C)on2)cc1 (stereo not drawn) | 7.97 | 5.93 | 4.63 | 4 | 7.46 | 6.85 | 7.80 |  |  |  |  |  |  | 
15 | CC(C)[C@@H](N)CN1C2CCC1CC(OC(c1ccc(F)cc1)c1ccc(F)cc1)C2 (stereo partly drawn) | 7.88 | 5.67 | 5.41 | 3.8 | 7.09 | 6.51 | 6.88 |  |  | 345 |  |  |  | 
16 | CCCCN1C2CCC1CC(NC(c1ccc(F)cc1)c1ccc(F)cc1)C2 (stereo not drawn) |  |  |  | 15 | 7.62 | 6.45 | 7.21 |  |  |  |  |  |  | 
17 | CCOC(=O)[C@@H]1C2CCC(C[C@@H]1OC(c1ccc(F)cc1)c1ccc(F)cc1)N2CCc1c[nH]c2ccccc12 (mixture of isomers) | 7.58 | 5.84 | 6.13 |  | 6.83 | 5.97 | 6.03 |  |  |  |  |  |  | 
18 | Cc1ccc(C2CC3CCC(C2c2cc(-c4ccc(Cl)cc4)no2)N3C)cc1 (stereo not drawn) | 8.07 | 6.05 | 4.54 | 9 | 7.57 | 6.62 | 8.01 |  |  |  |  |  |  | 
19 | CC(C)[C@@H](N)CN1C2CCC1CC(NC(c1ccc(F)cc1)c1ccc(F)cc1)C2 (stereo partly drawn) | 7.68 | 5.63 | 5.27 |  |  |  |  |  |  |  |  |  |  | 
20 | CCOC(=O)[C@@H]1C2CCC(C[C@@H]1OC(c1ccc(F)cc1)c1ccc(F)cc1)N2C[C@H](N)C(C)C (mixture of isomers) | 7.27 | 5.35 | 5.86 | 7.1 | 6.66 | 5.81 | 5.98 |  |  |  |  |  |  | 
21 | CN1C2CCC1[C@@H](c1cc(-c3ccc(Cl)cc3)no1)[C@@H](OC(c1ccc(F)cc1)c1ccc(F)cc1)C2 (mixture of isomers) | 7.18 | 5.80 | 6.12 |  |  |  |  |  |  |  |  |  |  | 
